Measurements reported in ChEMBL document CHEMBL1123984, “Stereochemical aspects of phenylethanolamine analogues as substrates of phenylethanolamine N-methyltransferase” (J Med Chem, 1988).

T1: Phenylethanolamine N-methyltransferase (Bos taurus, UniProt P10938)
T1 sequence (P10938 whole entry): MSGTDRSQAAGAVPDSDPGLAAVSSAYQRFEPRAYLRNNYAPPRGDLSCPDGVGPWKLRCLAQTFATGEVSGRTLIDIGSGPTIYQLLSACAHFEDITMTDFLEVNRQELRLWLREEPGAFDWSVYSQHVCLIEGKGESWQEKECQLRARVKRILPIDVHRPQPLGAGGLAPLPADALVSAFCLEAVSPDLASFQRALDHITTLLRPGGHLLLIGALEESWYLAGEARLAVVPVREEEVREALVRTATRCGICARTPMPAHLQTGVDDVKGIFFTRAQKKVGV


Legend:
[1] = Vmax of compound was determined; assay type: ADME
How it was run: (§1)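 Substrate kinetics used bovine adrenal PNMT, purified through the isoelectric precipitation step, in a radiochemical methylation assay with isoamyl alcohol/toluene extraction. At least five concentrations of the variable substrate gave Km and Vmax. Vmax is in nmol product per mg protein per min, and the ratio is 100 × Vmax/Km.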

[2] = Ratio expressed as 100x Vmax/Km; assay type: ADME; how it was run: as §1
[3] = molecular target: T1, Phenylethanolamine N-methyltransferase; assay: (§2) In vitro binding affinity of compound towards bovine adrenal phenylethanolamine N-methyl-transferase (PNMT)
How it was run: (§3)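 Bovine adrenal PNMT, purified through the isoelectric precipitation step, tested in a radiochemical methylation assay with isoamyl alcohol/toluene extraction. For substrates, Km came from at least five concentrations of the variable substrate. For inhibitors, Ki came from at least three inhibitor concentrations, with phenylethanolamine as the variable substrate.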

[4] = substrate: C[C@H](N)[C@H](O)c1ccccc1; assay: as §2; how it was run: as §3
[5] = substrate: N[C@H]1CCc2ccccc2[C@H]1O; assay: as §2; how it was run: as §3

Row | Molecule | Vmax [1] [nM/mg/min] | Ratio [2] | Ki [3] [µM] | further results
1 | NC[C@@H](O)c1ccccc1 | 0.92 | 0.96 | – | –
2 | NC[C@H](O)c1ccccc1 | 4.85 | 1.7 | – | –
3 | N[C@@H]1CCc2ccccc2C1O (single isomer, unassigned) | 0.12 | 0.062 | – | –
4 | N[C@@H]1CCc2ccccc2C1 | – | – | 10 | –
5 | N[C@H]1CCc2ccccc2[C@@H]1O | – | – | 4.6 | –
6 | N[C@@H]1CCc2ccccc2[C@@H]1O | – | – | 293 | –
7 | C[C@H](N)[C@@H](O)c1ccccc1 [CATHINE] | – | – | 3700 | –
8 | N[C@H]1CCc2ccccc2[C@H]1O | 0.16 | 3.6 | – | –
9 | C[C@@H](N)[C@@H](O)c1ccccc1 [(1S,2R)-PHENYLPROPANOLAMINE] | – | – | 2980 | –
10 | C[C@@H](N)[C@H](O)c1ccccc1 | – | – | 2440 | –
11 | N[C@H]1CCc2ccccc2C1 | – | – | 4.1 | –
12 | N[C@@H]1CCc2ccccc2[C@@H]1O (racemic) | 0.15 | – | – | –
13 | C[C@H](N)[C@H](O)c1ccccc1 [(1R,2S)-PHENYLPROPANOLAMINE] | 0.22 | 0.017 | – | –
14 | Phenylethanolamine N-methyltransferase (Bos taurus), P10938 (protein) MSGTDRSQAAGAVPDSDPGLAAVSSAYQRFEPRAYLRNNYAPPRGDLSCPDGVGPWKLRCLAQTFATGEVSGRTLIDIGSGPTIYQLLSACAHFEDITMTDFLEVNRQELRLWLREEPGAFDWSVYSQHVCLIEGKGESWQEKECQLRARVKRILPIDVHRPQPLGAGGLAPLPADALVSAFCLEAVSPDLASFQRALDHITTLLRPGGHLLLIGALEESWYLAGEARLAVVPVREEEVREALVRTATRCGICARTPMPAHLQTGVDDVKGIFFTRAQKKVGV | – | – | – | Km [4]: 1310 µM; Km [5]: 4.5 µM
